# From ChEMBL document CHEMBL4665633, “Cereblon versus VHL: Hijacking E3 ligases against each other using PROTACs” (Bioorg Med Chem, 2019)
# The source made the active and inactive calls. The rule behind the calls is not given here.
# Assays:
# Format in all cases: cell-based
# [1] = target: T1, Protein cereblon/von Hippel-Lindau disease tumor suppressor (Homo sapiens, UniProt P40337+Q96SW2); assay: Protac activity at VHL/CRBN in HEK293 cells assessed as pVHL19 protein abundance at 1 uM after 8 hrs by Western blot analysis relative to DMSO
# Outline: (§1)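 HEK293 cells (DMEM, 10% FBS, penicillin/streptomycin, L-glutamine; 37 °C, 5% CO2; ≤30 passages) seeded at 1 × 10⁶ per well overnight, then treated with compound at 0.1% v/v final DMSO. Cells were lysed in RIPA with protease inhibitors and benzonase, then clarified. Equal Bradford-quantified protein was immunoblotted for CRBN/VHL. Bands were normalised to β-tubulin and expressed as % of mean 0.1% DMSO vehicle.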
# Target sequence in this assay (P40337 whole entry, looked up): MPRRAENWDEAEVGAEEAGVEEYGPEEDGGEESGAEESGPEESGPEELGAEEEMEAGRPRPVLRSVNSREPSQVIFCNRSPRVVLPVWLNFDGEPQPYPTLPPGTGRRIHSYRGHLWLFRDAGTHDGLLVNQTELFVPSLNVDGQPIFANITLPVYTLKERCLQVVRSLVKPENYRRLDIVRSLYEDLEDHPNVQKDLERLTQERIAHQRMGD
# Target sequence in this assay (Q96SW2 whole entry, looked up): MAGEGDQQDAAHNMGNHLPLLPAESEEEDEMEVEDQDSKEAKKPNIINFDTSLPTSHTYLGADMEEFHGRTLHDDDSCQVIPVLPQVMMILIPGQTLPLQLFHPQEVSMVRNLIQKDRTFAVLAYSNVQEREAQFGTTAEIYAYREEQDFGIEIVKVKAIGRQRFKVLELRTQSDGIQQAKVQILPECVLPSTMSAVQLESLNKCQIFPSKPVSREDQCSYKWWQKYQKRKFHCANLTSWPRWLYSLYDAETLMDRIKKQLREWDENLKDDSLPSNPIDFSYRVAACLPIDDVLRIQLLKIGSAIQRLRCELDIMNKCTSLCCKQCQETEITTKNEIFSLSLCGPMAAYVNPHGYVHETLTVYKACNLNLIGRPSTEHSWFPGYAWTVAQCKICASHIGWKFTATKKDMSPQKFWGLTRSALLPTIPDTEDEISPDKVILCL
# [2] = target: T1, Protein cereblon/von Hippel-Lindau disease tumor suppressor; assay: Protac activity at VHL/CRBN in human HeLa cells assessed as CRBN protein abundance at 1 uM after 2 hrs by Western blot analysis relative to DMSO
# Outline: (§2)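 HeLa cells seeded overnight, then exposed to 1 µM compound (0.1% v/v DMSO final) over a time course. Cells were DPBS-washed and RIPA-lysed with protease inhibitors and benzonase; equal protein was loaded. Immunoblots for CRBN and VHL isoforms were quantified against β-tubulin and reported relative to the averaged 0.1% DMSO vehicle.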
# Target sequence in this assay (P40337 whole entry, looked up): as the sequence (P40337 whole entry, looked up) above
# Target sequence in this assay (Q96SW2 whole entry, looked up): as the sequence (Q96SW2 whole entry, looked up) above
# [3] = target: T1, Protein cereblon/von Hippel-Lindau disease tumor suppressor; assay: Protac activity at VHL/CRBN in human HeLa cells assessed as CRBN protein abundance at 1 uM after 8 hrs by Western blot analysis relative to DMSO; outline: as §2
# Target sequence in this assay (P40337 whole entry, looked up): as the sequence (P40337 whole entry, looked up) above
# Target sequence in this assay (Q96SW2 whole entry, looked up): as the sequence (Q96SW2 whole entry, looked up) above
# [4] = target: T1, Protein cereblon/von Hippel-Lindau disease tumor suppressor; assay: Protac activity at VHL/CRBN in HEK293 cells assessed as pVHL19 protein abundance at 5000 nM after 4 hrs by Western blot analysis relative to DMSO; outline: as §1
# Target sequence in this assay (P40337 whole entry, looked up): as the sequence (P40337 whole entry, looked up) above
# Target sequence in this assay (Q96SW2 whole entry, looked up): as the sequence (Q96SW2 whole entry, looked up) above
# [5] = target: T1, Protein cereblon/von Hippel-Lindau disease tumor suppressor; assay: Protac activity at VHL/CRBN in human HeLa cells assessed as pVHL30 protein abundance at 1 uM after 1 hr by Western blot analysis relative to DMSO; outline: as §2
# Target sequence in this assay (P40337 whole entry, looked up): as the sequence (P40337 whole entry, looked up) above
# Target sequence in this assay (Q96SW2 whole entry, looked up): as the sequence (Q96SW2 whole entry, looked up) above
# [6] = target: T1, Protein cereblon/von Hippel-Lindau disease tumor suppressor; assay: Protac activity at VHL/CRBN in HEK293 cells assessed as CRBN protein abundance at 100 nM after 4 hrs by Western blot analysis relative to DMSO; outline: as §1
# Target sequence in this assay (P40337 whole entry, looked up): as the sequence (P40337 whole entry, looked up) above
# Target sequence in this assay (Q96SW2 whole entry, looked up): as the sequence (Q96SW2 whole entry, looked up) above
# [7] = target: T1, Protein cereblon/von Hippel-Lindau disease tumor suppressor; assay: Protac activity at VHL/CRBN in human HeLa cells assessed as pVHL19 protein abundance at 1 uM after 2 hrs by Western blot analysis relative to DMSO; outline: as §2
# [8] = target: T1, Protein cereblon/von Hippel-Lindau disease tumor suppressor; assay: Protac activity at VHL/CRBN in human HeLa cells assessed as pVHL19 protein abundance at 500 nM after 4 hrs by Western blot analysis relative to DMSO
# Outline: (§3)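 HeLa cells (5 × 10⁵, DMEM + 10% FBS, 37 °C, 5% CO₂, ≤30 passages) seeded overnight, then treated 4 h with compound at single or graded concentrations (0.1% v/v DMSO final). RIPA lysates equalised by Bradford; SDS-PAGE and anti-CRBN/anti-VHL immunoblots; bands normalised to β-tubulin and expressed as % of mean DMSO vehicle. DC₅₀ from fit of band intensity versus log[concentration].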
# [9] = target: T1, Protein cereblon/von Hippel-Lindau disease tumor suppressor; assay: Protac activity at VHL/CRBN in HEK293 cells assessed as pVHL30 protein abundance at 50 nM after 4 hrs by Western blot analysis relative to DMSO; outline: as §1
# [10] = target: T1, Protein cereblon/von Hippel-Lindau disease tumor suppressor; assay: Protac activity at VHL/CRBN in human HeLa cells assessed as pVHL19 protein abundance at 1 uM after 12 hrs by Western blot analysis relative to DMSO; outline: as §2
# [11] = target: T1, Protein cereblon/von Hippel-Lindau disease tumor suppressor; assay: Protac activity at VHL/CRBN in human HeLa cells assessed as pVHL19 protein abundance at 1 uM after 24 hrs by Western blot analysis relative to DMSO; outline: as §2
# [12] = target: T1, Protein cereblon/von Hippel-Lindau disease tumor suppressor; assay: Protac activity at VHL/CRBN in human HeLa cells assessed as pVHL30 protein abundance at 1 uM after 12 hrs by Western blot analysis relative to DMSO; outline: as §2
# [13] = target: T1, Protein cereblon/von Hippel-Lindau disease tumor suppressor; assay: Protac activity at VHL/CRBN in human HeLa cells assessed as pVHL30 protein abundance at 10000 nM after 4 hrs by Western blot analysis relative to DMSO; outline: as §3
# [14] = target: T1, Protein cereblon/von Hippel-Lindau disease tumor suppressor; assay: Protac activity at VHL/CRBN in human HeLa cells assessed as reduction in CRBN protein level at 1 uM after 4 hrs by Western blot analysis; outline: as §3
# [15] = target: T1, Protein cereblon/von Hippel-Lindau disease tumor suppressor; assay: Protac activity at VHL/CRBN in human HeLa cells assessed as pVHL19 protein abundance at 10 nM after 4 hrs by Western blot analysis relative to DMSO; outline: as §3
# [16] = target: T1, Protein cereblon/von Hippel-Lindau disease tumor suppressor; assay: Protac activity at VHL/CRBN in HEK293 cells assessed as pVHL19 protein abundance at 1 uM after 2 hrs by Western blot analysis relative to DMSO; outline: as §1
# [17] = target: T1, Protein cereblon/von Hippel-Lindau disease tumor suppressor; assay: Protac activity at VHL/CRBN in HEK293 cells assessed as induction of CRBN degradation
# [18] = target: T1, Protein cereblon/von Hippel-Lindau disease tumor suppressor; assay: Protac activity at VHL/CRBN in HEK293 cells assessed as induction of CRBN protein degradation after 4 hrs by Western blot analysis
# Outline: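 HEK293 cells seeded at 1 × 10⁶ per well overnight, exposed 4 h to a compound concentration series (0.1% v/v final DMSO), lysed in RIPA, and immunoblotted on equal Bradford-quantified protein. CRBN bands were normalised to β-tubulin and expressed relative to mean DMSO vehicle. DC50 was estimated by fitting band intensity against log[concentration].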
# Target sequence in this assay (P40337 whole entry): as the sequence (P40337 whole entry, looked up) above
# Target sequence in this assay (Q96SW2 whole entry): as the sequence (Q96SW2 whole entry, looked up) above
# [19] = target: T1, Protein cereblon/von Hippel-Lindau disease tumor suppressor; assay: Protac activity at VHL/CRBN in HEK293 cells assessed as induction of VHL degradation at 1 uM after 1 to 24 hrs by Western blot analysis; details: time hrs 1-24
# [20] = target: T1, Protein cereblon/von Hippel-Lindau disease tumor suppressor; assay: Protac activity at VHL/CRBN in HEK293 cells assessed as pVHL19 protein abundance at 5 nM after 4 hrs by Western blot analysis relative to DMSO; outline: as §1
# [21] = target: T1, Protein cereblon/von Hippel-Lindau disease tumor suppressor; assay: Protac activity at VHL/CRBN in HEK293 cells assessed as pVHL19 protein abundance at 100 nM after 4 hrs by Western blot analysis relative to DMSO; outline: as §1
# [22] = target: T1, Protein cereblon/von Hippel-Lindau disease tumor suppressor; assay: Protac activity at VHL/CRBN in human HeLa cells assessed as pVHL19 protein abundance at 5000 nM after 4 hrs by Western blot analysis relative to DMSO; outline: as §3
# [23] = target: T1, Protein cereblon/von Hippel-Lindau disease tumor suppressor; assay: Protac activity at VHL/CRBN in human HeLa cells assessed as induction of VHL degradation at 1 uM after 1 to 24 hrs by Western blot analysis; details: time hrs 1-24; outline: as §2
# [24] = target: T1, Protein cereblon/von Hippel-Lindau disease tumor suppressor; assay: Protac activity at VHL/CRBN in human HeLa cells assessed as pVHL19 protein abundance at 1 uM after 8 hrs by Western blot analysis relative to DMSO; outline: as §2
# [25] = target: T1, Protein cereblon/von Hippel-Lindau disease tumor suppressor; assay: Protac activity at VHL/CRBN in HEK293 cells assessed as CRBN protein abundance at 1 uM after 1 hr by Western blot analysis relative to DMSO; outline: as §1
# [26] = target: T1, Protein cereblon/von Hippel-Lindau disease tumor suppressor; assay: Protac activity at VHL/CRBN in HEK293 cells assessed as CRBN protein abundance at 50 nM after 4 hrs by Western blot analysis relative to DMSO; outline: as §1
# [27] = target: T1, Protein cereblon/von Hippel-Lindau disease tumor suppressor; assay: Protac activity at VHL/CRBN in human HeLa cells assessed as pVHL30 protein abundance at 500 nM after 4 hrs by Western blot analysis relative to DMSO; outline: as §3
# [28] = target: T1, Protein cereblon/von Hippel-Lindau disease tumor suppressor; assay: Protac activity at VHL/CRBN in HEK293 cells assessed as pVHL30 protein abundance at 1 uM after 4 hrs by Western blot analysis relative to DMSO; outline: as §1
# [29] = target: T1, Protein cereblon/von Hippel-Lindau disease tumor suppressor; assay: Protac activity at VHL/CRBN in HEK293 cells assessed as pVHL19 protein abundance at 10 nM after 4 hrs by Western blot analysis relative to DMSO; outline: as §1
smiles,measurement,setting,value
Cc1ncsc1-c1ccc(CNC(=O)[C@@H]2C[C@@H](O)CN2C(=O)[C@@H](NC(=O)COCCCCCOCCOCCCCCOCC(=O)NCCNc2cccc3c2C(=O)N(C2CCC(=O)NC2=O)C3=O)C(C)(C)C)cc1 (some centres undefined),Activity,[1],105%
same,Activity,[2],27%
same,Activity,[3],15%
same,Activity,[4],109%
same,Activity,[5],100%
same,Activity,[6],63%
same,Activity,[7],95%
same,Activity,[8],106%
same,Activity,[9],133%
same,Activity,[10],93%
same,Activity,[11],100%
same,Activity,[12],93%
same,Activity,[13],142%
same,Activity,[14],Active
same,Activity,[15],95%
same,Activity,[16],109%
same,Activity,[17],Active
same,DC50,[18],230 nM
same,Activity,[19],inactive
same,Activity,[20],108%
same,Activity,[21],111%
same,Activity,[22],115%
same,Activity,[23],inactive
same,Activity,[24],100%
same,Activity,[25],14%
same,Activity,[26],91%
same,Activity,[27],83%
same,Activity,[28],98%
same,Activity,[29],110%
